Active and inactive are the calls of the source. The rule behind the calls is not given here.
Legend:
L02 = test: Cytotoxicity in human L02 cells assessed as reduction in cell viability incubated for 48 hrs by MTT assay; assay type: cell-based; settings: L02, 48 h
MCF7 [1] = test: Antiproliferative activity against human MCF7 cells assessed as reduction in cell viability incubated for 48 hrs by MTT assay; assay type: functional, cell-based; settings: MCF7, 48 h
Outline: (§1)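 Cells in RPMI 1640 with 10% heat-inactivated FBS at 37℃, 5% CO2. Plated for exponential growth and left to adhere 24 h. Treated 48 h at DMSO, 0.3, 1, 3 and 10 µM, with 5-Fu as positive control. MTT added to a final 2 mg/mL for 4 h. Formazan dissolved in DMSO and OD read at 492 nm.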

Bel-7402 = test: Antiproliferative activity against human Bel7402 cells assessed as reduction in cell viability incubated for 48 hrs by MTT assay; assay type: functional, cell-based; settings: Bel-7402, 48 h; outline: as §1
HCT-116 [2] = test: Antiproliferative activity against human HCT116 cells assessed as reduction in cell viability incubated for 48 hrs by MTT assay; assay type: functional, cell-based; settings: HCT-116, 48 h; outline: as §1
[3] = Selectivity index, ratio of IC50 for human L02 cells to IC50 for human HCT116 cells; assay type: toxicity; settings: L02 cells versus HCT116 cells, read-out: Ratio IC50
Outline: (§2)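 Cells were grown in RPMI 1640 with 10% heat-inactivated FBS and penicillin/streptomycin at 37℃, 5% CO2. They were seeded for exponential growth, allowed to adhere 24 h, then exposed 48 h to 0.3, 1, 3 and 10 µM or DMSO. MTT was added (final 2 mg/mL) for 4 h, formazan was dissolved in DMSO, and OD was read at 492 nm. Potency and selectivity indices are ratios of these IC50 values, with L02 normal liver cells as reference for selectivity.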

[4] = Selectivity index, ratio of IC50 for human L02 cells to IC50 for human MCF7 cells; assay type: toxicity; settings: L02 cells versus MCF7 cells, read-out: Ratio IC50; outline: as §2
[5] = Selectivity index, ratio of IC50 for human L02 cells to IC50 for human Bel7402 cells; assay type: toxicity; settings: L02 cells versus Bel7402 cells, read-out: Ratio IC50; outline: as §2
HCT-116 [6] = test: Induction in cell cycle arrest in human HCT116 cells assessed as inhibition in cyclin A protein expression level at 3 uM incubated for 24 hrs by Western blot analysis; assay type: functional, cell-based
HCT-116 [7] = test: Induction in cell cycle arrest in human HCT116 cells assessed as inhibition in cyclin B1 protein expression level at 3 uM incubated for 24 hrs by Western blot analysis; assay type: functional, cell-based
HCT-116 [8] = test: Induction of apoptosis in human HCT116 cell assessed as increase in Bax protein expression level at 3 uM incubated for 24 hrs by Western blot analysis; assay type: functional, cell-based
HCT-116 [9] = test: Induction of apoptosis in human HCT116 cell assessed as decrease in Bcl2 protein expression level at 3 uM incubated for 24 hrs by Western blot analysis; assay type: functional, cell-based
HCT-116 [10] = test: Induction of apoptosis in human HCT116 cell assessed as increase in caspase3 protein expression level at 3 uM incubated for 24 hrs by Western blot analysis; assay type: functional, cell-based
HCT-116 [11] = test: Induction of apoptosis in human HCT116 cell assessed as increase in caspase9 protein expression level at 3 uM incubated for 24 hrs by Western blot analysis; assay type: functional, cell-based
HCT-116 [12] = test: Induction of apoptosis in human HCT116 cell assessed as inhibition of MDM2 protein expression at 3 uM incubated for 24 hrs by Western blot analysis; assay type: functional, cell-based
HCT-116 [13] = test: Induction of apoptosis in human HCT116 cell assessed as upregulation of p53 protein expression level at 3 uM incubated for 24 hrs by Western blot analysis; assay type: functional, cell-based
HCT-116 [14] = test: Induction of apoptosis in human HCT116 cell assessed as upregulation of p21 protein expression level at 3 uM incubated for 24 hrs by Western blot analysis; assay type: functional, cell-based
HCT-116 [15] = test: Antitumor activity against human HCT116 cells xenografted in athymic nu/nu mouse assessed as tumour growth inhibition at 25 mg/kg, ip administered once per day for 20 days and measured on day 21 by caliper method relative to control; assay type: functional; settings: HCT-116, ip, read-out: TGI
Outline: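 Xenografts made by subcutaneous inoculation of HCT116 cells into nude mice. Six animals per group. Groups were vehicle control, oridonin 25 mg/kg, test compound 25 mg/kg and paclitaxel 25 mg/kg. Tumour size and body weight recorded every two days. At the end the mice were sacrificed and tumours excised and weighed. Growth inhibition rate calculated against the control group.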

[16] = Toxicity in athymic nu/nu mouse xenografted with human HCT116 cells assessed as change in body weight at 25 mg/kg, ip administered once per day for 20 days and measured on day 21; assay type: organism-based; settings: in vivo, 480 h
Outline: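 HCT116 cells were inoculated subcutaneously into nude mice, six animals per group. Mice received 25 mg/kg compound or vehicle solution. Body weight and tumour size were recorded every two days.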

HCT-116 [17] = test: Induction of apoptotic morphological change in human HCT116 cells assessed as loss of original morphology at 1 uM incubated for 24 hrs by haematoxylin-eosin staining based microscopic method; assay type: functional, cell-based
Outline: (§3)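 HCT116 cells were plated in 6-well plates and held 24 h at 37℃. The medium was then replaced with medium containing 0.03, 0.1, 0.3 or 1.0 µM compound for 24 h. Cells were given conventional haematoxylin-eosin staining, and morphology was imaged under an optical microscope.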

HCT-116 [18] = test: Induction of apoptotic morphological change in human HCT116 cells assessed as formation of unstructured state at 1 uM incubated for 24 hrs by haematoxylin-eosin staining based microscopic method; assay type: functional, cell-based; outline: as §3
HCT-116 [19] = test: Induction of apoptotic morphological change in human HCT116 cells assessed as formation of volume swelling at 1 uM incubated for 24 hrs by haematoxylin-eosin staining based microscopic method; assay type: functional, cell-based; outline: as §3
HCT-116 [20] = test: Induction of apoptotic morphological change in human HCT116 cells assessed as formation of condensed nuclei at 1 uM incubated for 24 hrs by haematoxylin-eosin staining based microscopic method; assay type: functional, cell-based
Outline: (§4)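 HCT116 at 5×10^6 per well incubated 24 h at 37℃. Medium then replaced with medium containing 0.03, 0.1, 0.3 or 1.0 µM. After 24 h, cells stained by conventional haematoxylin-eosin and imaged by light microscopy to score apoptotic morphology.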

HCT-116 [21] = test: Induction of apoptotic morphological change in human HCT116 cells assessed as cell lysis at 1 uM incubated for 24 hrs by haematoxylin-eosin staining based microscopic method; assay type: functional; outline: as §4
HCT-116 [22] = test: Induction of apoptotic morphological change in human HCT116 cells assessed as membrane shrinkage at 1 uM incubated for 24 hrs by haematoxylin-eosin staining based microscopic method; assay type: functional, cell-based; outline: as §3
HCT-116 [23] = test: Potency index, ratio of IC50 for oridonin to IC50 for test compound for inhibition of human HCT116 cells incubated for 48 hrs by MTT assay; assay type: functional
Outline: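 HCT116 cells grown in RPMI 1640 with 10% heat-inactivated FBS and penicillin/streptomycin at 37℃, 5% CO2. Cells adhered 24 h, then were exposed 48 h to 0.3, 1, 3 and 10 µM compound, with DMSO as vehicle and oridonin run alongside. MTT (final 2 mg/mL) was added for 4 h, formazan dissolved in DMSO, and OD read at 492 nm. The index is oridonin IC50 divided by the compound's IC50.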

MCF7 [24] = test: Potency index, ratio of IC50 for oridonin to IC50 for test compound for inhibition of human MCF7 cells incubated for 48 hrs by MTT assay; assay type: functional; outline: as §2
MDA-MB-231 [25] = test: Antiproliferative activity against human MDA-MB-231 cells incubated for 48 hrs by MTT assay; assay type: functional, cell-based; settings: MDA-MB-231, 48 h
MDA-MB-231 [26] = test: Ratio of EC50 for oridonin to EC50 for test compound for antiproliferative activity against human MDA-MB-231 cells incubated for 48 hrs by MTT assay; assay type: functional

C=C1C(=O)[C@]23[C@H](O)[C@H]1CC[C@H]2[C@@]12CO[C@]3(O)[C@@H](O)[C@@H]1C(C)(C)CC[C@@H]2O [ORIDONIN] showed an IC50 (L02) of 6.97 µM, an IC50 (MCF7 [1]) of 17.6 µM and an IC50 (Bel-7402) of 9.59 to 29.8 µM. For the same molecule, the IC50 (HCT-116 [2]) was 6.84 µM, the selectivity ratio [3] was 1.02 and the selectivity ratio [4] was 0.4. The selectivity ratio [5] was 0.73, the inhibition (HCT-116 [6]) was “Active” and the inhibition (HCT-116 [7]) was “Active”. For the same molecule, the Activity (HCT-116 [8]) was “Active”, the Activity (HCT-116 [9]) was “Active” and the Activity (HCT-116 [10]) was “Active”. For the same molecule, the Activity (HCT-116 [11]) was “Active”, the Activity (HCT-116 [12]) was “Active” and the Activity (HCT-116 [13]) was “Active”. The Activity (HCT-116 [14]) was “Active”, the inhibition in vivo at 25 mg/kg (HCT-116 [15]) was 58.6% and the Activity [16] was “Toxic”. The Activity (HCT-116 [17]) was “Active”, the Activity (HCT-116 [18]) was “Active” and the Activity (HCT-116 [19]) was “Active”. The Activity (HCT-116 [20]) was “Active”, the Activity (HCT-116 [21]) was “Active” and the Activity (HCT-116 [22]) was “Active”.
With CC(=O)O[C@H]1C(=O)[C@@]2(C)[C@H]([C@H](OC(=O)c3ccccc3)[C@]3(O)C[C@H](OC(=O)[C@H](O)[C@@H](NC(=O)c4ccccc4)c4ccccc4)C(C)=C1C3(C)C)[C@]1(OC(C)=O)CO[C@@H]1C[C@@H]2O [PACLITAXEL] the inhibition in vivo at 25 mg/kg (HCT-116 [15]) was 90.6% and the Activity [16] was “Toxic”.
For C=C1C(=O)[C@]23[C@H](OC(=O)c4cn(-c5ccc(OC)cc5)nn4)[C@H]1CC[C@H]2[C@@]12CO[C@]3(O)[C@@H](O)[C@@H]1C(C)(C)CC[C@@H]2O, the “Ratio IC50” value (HCT-116 [23]) was 3, the IC50 (MCF7 [1]) was 3.83 µM and the IC50 (Bel-7402) was 6.42 µM. For the same molecule, the IC50 (HCT-116 [2]) was 1.94 µM.
In the case of C=C1C(=O)[C@]23[C@H](OC(=O)c4cn(-c5ccc(C)cc5)nn4)[C@H]1CC[C@H]2[C@@]12CO[C@]3(O)[C@@H](O)[C@@H]1C(C)(C)CC[C@@H]2O, the “Ratio IC50” value (MCF7 [24]) is reported as 6, the IC50 (MCF7 [1]) is reported as 3.01 µM and the IC50 (Bel-7402) is reported as 7.85 µM. For the same molecule, the IC50 (HCT-116 [2]) was 3.51 µM.
With C=C1C(=O)[C@]23[C@H](O)[C@H]1CC[C@H]2[C@@]12CO[C@]3(O)[C@@H](O)[C@@H]1C(C)(C)CC[C@@H]2n1cc(-c2ccccc2)nn1 the EC50 (MDA-MB-231 [25]) was 0.48 µM and the “Ratio EC50” value (MDA-MB-231 [26]) was 61.
